Measured values from ChEMBL document CHEMBL5120972, “Small-Molecule Inhibitors of the MLL1 CXXC Domain, an Epigenetic Reader of DNA Methylation” (ACS Med Chem Lett, 2022).

Key:
[1] = molecular target: T1, CXXC-type zinc finger protein 4 (Homo sapiens, UniProt Q9H2H0); experiment: Inhibition of GST-tagged human IDAX (130 to 181 residues) expressed in Escherichia coli BL21 cells incubated for 30 mins by fluorescence polarization assay
T1 sequence (Q9H2H0 whole entry): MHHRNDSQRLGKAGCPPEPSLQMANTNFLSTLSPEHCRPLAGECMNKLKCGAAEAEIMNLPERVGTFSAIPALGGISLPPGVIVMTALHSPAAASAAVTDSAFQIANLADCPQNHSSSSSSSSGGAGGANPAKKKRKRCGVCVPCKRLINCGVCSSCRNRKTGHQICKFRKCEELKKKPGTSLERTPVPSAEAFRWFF
In short: (§1)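 Competition fluorescence polarization assay. CXXC domain protein is held at 2× its own KD. All domains are expressed and purified by the same method. Standard deviations come from three separate measurements.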

[2] = molecular target: T2, Lysine-specific demethylase 2A (Homo sapiens, UniProt Q9Y2K7); experiment: Inhibition of GST-tagged human KDM2A (562 to 618 residues) expressed in Escherichia coli BL21 cells incubated for 30 mins by fluorescence polarization assay; in short: as §1
T2 sequence (Q9Y2K7 whole entry): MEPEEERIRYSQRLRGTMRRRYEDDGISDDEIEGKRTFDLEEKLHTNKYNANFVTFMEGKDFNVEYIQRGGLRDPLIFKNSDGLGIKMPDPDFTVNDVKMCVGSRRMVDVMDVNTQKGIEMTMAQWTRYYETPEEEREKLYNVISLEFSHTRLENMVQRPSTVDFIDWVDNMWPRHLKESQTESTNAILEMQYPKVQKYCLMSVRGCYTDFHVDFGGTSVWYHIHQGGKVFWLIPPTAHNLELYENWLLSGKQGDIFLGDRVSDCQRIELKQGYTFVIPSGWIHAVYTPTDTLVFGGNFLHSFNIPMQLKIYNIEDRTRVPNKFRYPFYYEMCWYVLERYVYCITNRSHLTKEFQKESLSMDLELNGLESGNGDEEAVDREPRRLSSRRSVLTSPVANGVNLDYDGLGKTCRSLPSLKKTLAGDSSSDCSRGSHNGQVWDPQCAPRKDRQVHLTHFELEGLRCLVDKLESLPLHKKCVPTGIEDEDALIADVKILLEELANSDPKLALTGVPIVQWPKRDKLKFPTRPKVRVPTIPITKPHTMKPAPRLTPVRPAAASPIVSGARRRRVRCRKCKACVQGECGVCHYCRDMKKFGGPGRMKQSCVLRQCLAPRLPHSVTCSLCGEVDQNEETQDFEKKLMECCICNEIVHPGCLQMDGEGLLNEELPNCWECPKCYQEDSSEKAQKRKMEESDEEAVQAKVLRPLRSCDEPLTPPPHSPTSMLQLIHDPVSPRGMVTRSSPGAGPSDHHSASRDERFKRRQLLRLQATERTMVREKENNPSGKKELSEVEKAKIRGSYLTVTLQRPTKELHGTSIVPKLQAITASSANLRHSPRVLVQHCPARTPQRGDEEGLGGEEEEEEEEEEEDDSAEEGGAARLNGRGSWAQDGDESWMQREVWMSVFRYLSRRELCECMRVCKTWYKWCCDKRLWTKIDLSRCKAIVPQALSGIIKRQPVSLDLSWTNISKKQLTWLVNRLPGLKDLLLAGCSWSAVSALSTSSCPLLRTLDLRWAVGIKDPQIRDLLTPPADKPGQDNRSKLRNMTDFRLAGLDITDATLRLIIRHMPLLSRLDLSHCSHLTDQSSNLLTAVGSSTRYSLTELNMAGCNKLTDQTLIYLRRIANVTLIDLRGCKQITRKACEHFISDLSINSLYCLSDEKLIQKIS

C=CC(=O)N1CCC(C(=O)O)(c2ccc(OCC)cc2)CC1
IC50 [1]: 1.2 µM
IC50 [2]: 4.2 µM

C=CC(=O)N1CCC(c2ccc(OCC)cc2)(c2nnn[nH]2)CC1
IC50 [1]: 8.9 µM
IC50 [2]: 36 µM

C=CC(=O)N1CCC(C(=O)O)(c2ccc(Cl)cc2)CC1
IC50 [1]: 33 µM
IC50 [2]: 33 µM

C=CC(=O)N1CCC(c2ccccc2)(c2nnn[nH]2)CC1
IC50 [1]: 2.4 µM
IC50 [2]: 4.4 µM

C=CC(=O)N1CCC(c2ccc(OC)cc2)(c2nnn[nH]2)CC1
IC50 [1]: 8.3 µM
IC50 [2]: 16.4 µM

C=CC(=O)N1CCC(C(=O)NS(=O)(=O)c2ccccc2)(c2ccccc2)CC1
IC50 [1]: 23 µM
IC50 [2]: 30 µM

C=CC(=O)N1CCC(C(=O)O)(c2ccccc2)CC1
IC50 [1]: 4 µM
IC50 [2]: 3.9 µM

C=CC(=O)N1CCC(C(=O)O)(c2ccc(OC)cc2)CC1
IC50 [1]: 35 µM
IC50 [2]: 30 µM

C=CC(=O)N1CCC(c2cccc(OCC)c2)(c2nnn[nH]2)CC1
IC50 [1]: 2.2 µM
IC50 [2]: 7.4 µM
